Test results from ChEMBL document CHEMBL1143805, “Synthesis and antimicrobial activities of some novel 1,2,4-triazolo[3,4-b]-1,3,4-thiadiazoles and 1,2,4-triazolo[3,4-b]-1,3,4-thiadiazines carrying thioalkyl and sulphonyl phenoxy moieties” (2007).
In brackets after ≈: the same amount, converted by molar mass.

Legend:
Escherichia coli = test: Antibacterial activity against Escherichia coli ATCC 25922; format: functional; conditions: for MIC: Escherichia coli, ATCC 25922
Method in brief: (§1)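 MIC by serial dilution in Mueller-Hinton broth tubes, pH adjusted to 5.0 with phosphate buffer. A standardized bacterial suspension was inoculated and incubated 16-18 h at 37 °C, and MIC was read as the lowest concentration with no visible growth. Zones were also measured in agar wells on seeded plates, with compounds in DMSO and a DMSO control, triplicate plates, 37 °C for 3-4 days.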

Aspergillus flavus = test: Antifungal activity against Aspergillus flavus NCIM 524; format: functional; conditions: for MIC: Aspergillus flavus, NCIM 524
Method in brief: (§2)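 Agar-well diffusion on Sabouraud agar at pH 5.7. Plates were lawned with a saline spore suspension (one loopful in 3 ml), decanted and dried 1 h at 37 °C. Compounds in DMSO went into punched wells, with a DMSO solvent control. Plates were run in triplicate and kept at 37 °C for 3-4 days, with inhibition-zone diameter as read-out.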

Talaromyces marneffei = test: Antifungal activity against Penicillium marneffei; format: functional; conditions: for MIC: Talaromyces marneffei; method in brief: as §2
Aspergillus fumigatus = test: Antifungal activity against Aspergillus fumigatus NCIM 902; format: functional; conditions: for MIC: Aspergillus fumigatus, NCIM 902
Trichophyton benhamiae = test: Antifungal activity against Trichophyton mentagrophytes; format: functional, Arthroderma benhamiae; conditions: for MIC: Trichophyton benhamiae; method in brief: as §2
Klebsiella pneumoniae = test: Antibacterial activity against Klebsiella pneumoniae; format: functional; conditions: for MIC: Klebsiella pneumoniae; method in brief: as §1
Pseudomonas aeruginosa = test: Antibacterial activity against Pseudomonas aeruginosa ATCC 27853; format: functional; conditions: for MIC: Pseudomonas aeruginosa, ATCC 27853; method in brief: as §1
Staphylococcus aureus = test: Antibacterial activity against Staphylococcus aureus ATCC 25923; format: functional; conditions: for MIC: Staphylococcus aureus, ATCC 25923; method in brief: as §1

MIC (Escherichia coli) [µg/mL]	MIC (Aspergillus flavus) [µg/mL]	MIC (Talaromyces marneffei) [µg/mL]	MIC (Aspergillus fumigatus) [µg/mL]	MIC (Trichophyton benhamiae) [µg/mL]	MIC (Klebsiella pneumoniae) [µg/mL]	MIC (Pseudomonas aeruginosa) [µg/mL]	MIC (Staphylococcus aureus) [µg/mL]	SMILES	inhibition zone (IZ) (Escherichia coli) [mm]	inhibition zone (IZ) (Aspergillus flavus) [mm]	inhibition zone (IZ) (Talaromyces marneffei) [mm]	inhibition zone (IZ) (Aspergillus fumigatus) [mm]	inhibition zone (IZ) (Trichophyton benhamiae) [mm]	inhibition zone (IZ) (Klebsiella pneumoniae) [mm]	inhibition zone (IZ) (Pseudomonas aeruginosa) [mm]	inhibition zone (IZ) (Staphylococcus aureus) [mm]
6.25 (≈ 13.7 µM)	6.25 (≈ 13.7 µM)	6.25 (≈ 13.7 µM)	6.25 (≈ 13.7 µM)	6.25 (≈ 13.7 µM)	6.25 (≈ 13.7 µM)	6.25 (≈ 13.7 µM)	6.25 (≈ 13.7 µM)	CS(=O)(=O)c1ccc(OCc2nnc3sc(-c4cccc(Cl)c4Cl)nn23)cc1	16	16	16	16	16	16	16	16
12.5 (≈ 32.3 µM)	12.5 (≈ 32.3 µM)	25 (≈ 64.7 µM)	12.5 (≈ 32.3 µM)	12.5 (≈ 32.3 µM)	12.5 (≈ 32.3 µM)	12.5 (≈ 32.3 µM)	12.5 (≈ 32.3 µM)	CS(=O)(=O)c1ccc(OCc2nnc3sc(-c4ccccc4)nn23)cc1	11	11	<10	11	11	11	11	11
6.25 (≈ 17 µM)	6.25 (≈ 17 µM)	6.25 (≈ 17 µM)	6.25 (≈ 17 µM)	6.25 (≈ 17 µM)	6.25 (≈ 17 µM)	6.25 (≈ 17 µM)	6.25 (≈ 17 µM)	CSc1ccc(OCc2nnc3sc(-c4ccc(C)cc4)nn23)cc1	16	16	16	16	16	16	16	16
6.25 (≈ 16.3 µM)	6.25 (≈ 16.3 µM)	6.25 (≈ 16.3 µM)	6.25 (≈ 16.3 µM)	6.25 (≈ 16.3 µM)	6.25 (≈ 16.3 µM)	6.25 (≈ 16.3 µM)	6.25 (≈ 16.3 µM)	COc1ccc(-c2nn3c(COc4ccc(SC)cc4)nnc3s2)cc1	16	16	16	16	16	16	16	16
25 (≈ 55.4 µM)	25 (≈ 55.4 µM)	25 (≈ 55.4 µM)	25 (≈ 55.4 µM)	25 (≈ 55.4 µM)	25 (≈ 55.4 µM)	25 (≈ 55.4 µM)	25 (≈ 55.4 µM)	CCSc1ccc(OCc2nnc3n2N=C(c2ccc(Cl)cc2Cl)CS3)cc1	<10	<10	<10	<10	<10	<10	<10	<10
6.25 (≈ 14.2 µM)	6.25 (≈ 14.2 µM)	6.25 (≈ 14.2 µM)	6.25 (≈ 14.2 µM)	6.25 (≈ 14.2 µM)	6.25 (≈ 14.2 µM)	6.25 (≈ 14.2 µM)	6.25 (≈ 14.2 µM)	CCSc1ccc(OCc2nnc3n2N=C(c2ccc(O)c(C(N)=O)c2)CS3)cc1	16	16	16	16	16	16	16	16
6.25 (≈ 14.3 µM)	6.25 (≈ 14.3 µM)	6.25 (≈ 14.3 µM)	6.25 (≈ 14.3 µM)	6.25 (≈ 14.3 µM)	6.25 (≈ 14.3 µM)	6.25 (≈ 14.3 µM)	6.25 (≈ 14.3 µM)	CSc1ccc(OCc2nnc3n2N=C(c2ccc(Cl)cc2Cl)CS3)cc1	16	16	16	16	16	16	16	16
12.5 (≈ 29.7 µM)	12.5 (≈ 29.7 µM)	25 (≈ 59.4 µM)	12.5 (≈ 29.7 µM)	12.5 (≈ 29.7 µM)	12.5 (≈ 29.7 µM)	12.5 (≈ 29.7 µM)	12.5 (≈ 29.7 µM)	CS(=O)(=O)c1ccc(OCc2nnc3sc(-c4ccccc4Cl)nn23)cc1	11	11	<10	11	11	11	11	11
25 (≈ 58.5 µM)	25 (≈ 58.5 µM)	25 (≈ 58.5 µM)	25 (≈ 58.5 µM)	25 (≈ 58.5 µM)	25 (≈ 58.5 µM)	25 (≈ 58.5 µM)	25 (≈ 58.5 µM)	CSc1ccc(OCc2nnc3n2N=C(c2ccc(O)c(C(N)=O)c2)CS3)cc1	<10	<10	<10	<10	<10	<10	<10	<10
25 (≈ 60 µM)	25 (≈ 60 µM)	25 (≈ 60 µM)	25 (≈ 60 µM)	25 (≈ 60 µM)	25 (≈ 60 µM)	25 (≈ 60 µM)	25 (≈ 60 µM)	CCSc1ccc(OCc2nnc3n2N=C(c2ccc(Cl)cc2)CS3)cc1	<10	<10	<10	<10	<10	<10	<10	<10
25 (≈ 62.7 µM)	25 (≈ 62.7 µM)	25 (≈ 62.7 µM)	25 (≈ 62.7 µM)	25 (≈ 62.7 µM)	25 (≈ 62.7 µM)	25 (≈ 62.7 µM)	25 (≈ 62.7 µM)	CCSc1ccc(OCc2nnc3sc(-c4ccc(OC)cc4)nn23)cc1	<10	<10	<10	<10	<10	<10	<10	<10
25 (≈ 57.2 µM)	25 (≈ 57.2 µM)	25 (≈ 57.2 µM)	25 (≈ 57.2 µM)	25 (≈ 57.2 µM)	25 (≈ 57.2 µM)	25 (≈ 57.2 µM)	25 (≈ 57.2 µM)	CCSc1ccc(OCc2nnc3sc(-c4cccc(Cl)c4Cl)nn23)cc1	<10	<10	<10	<10	<10	<10	<10	<10
